# According to ChEMBL document CHEMBL1124461, “Aromatic dienoyl tetramic acids. Novel antibacterial agents with activity against anaerobes and staphylococci” (J Med Chem, 1989):
# Legend:
# [1] = system: Bacteroides fragilis; experiment: Compound is evaluated for cross resistance with DNA gyrase subunit A or B against Bacteroides fragilis TirR (tirandamycin resistant); format: functional
# [2] = system: Bacteroides fragilis; experiment: Minimum inhibitory concentration against Bacteroides fragilis ATCC 25285; format: functional
# In short: (§1)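 Anaerobic MICs by 2-fold dilution in Wilkens-Chalgren broth, reported in micrograms/milliliter.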
# [3] = system: Bacteroides thetaiotaomicron; experiment: Minimum inhibitory concentration against Bacteroides thetaiotaomicron ATCC 29741; format: functional; in short: as §1
# [4] = system: Clostridioides difficile; experiment: Minimum inhibitory concentration against Clostridium difficile ATCC 9689; format: functional; in short: as §1
# [5] = system: Clostridium perfringens; experiment: Minimum inhibitory concentration against Clostridium perfringens ATCC 13124; format: functional
# In short: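 Anaerobic MIC by 2-fold dilution in Wilkens-Chalgren broth; values in µg/mL.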
# [6] = system: Escherichia coli; experiment: Minimum inhibitory concentration (MIC) against the cell line Escherichia coli H560; format: functional
# In short: (§2)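 Aerobic MICs by 2-fold dilution on brain–heart infusion agar, reported in micrograms/milliliter.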
# [7] = system: Escherichia coli; experiment: Minimum inhibitory concentration (MIC) against the cell line Escherichia coli juhl; format: functional; in short: as §2
# [8] = system: Micrococcus luteus; experiment: Minimum inhibitory concentration (MIC) against the cell line Micrococcus luteus ATCC 4698; format: functional; in short: as §2
# [9] = system: Pseudomonas aeruginosa; experiment: Minimum inhibitory concentration (MIC) against the cell line Pseudomonas aeruginosa A5007; format: functional; in short: as §2
# [10] = biological target: DNA-directed RNA polymerase subunit beta (Escherichia coli K-12) (UniProt P0A8V2); experiment: Percent inhibition at a concentration of 100 ug/mL of RNA polymerase isolated from Escherichia coli K12 (Sigma)
# [11] = system: Staphylococcus aureus; experiment: Compound is evaluated for cross resistance with DNA gyrase subunit A or B against Staphylococcus aureus 730A; format: functional
# In short: (§3)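 Aerobic MIC by 2-fold dilution on brain–heart infusion agar; values in µg/mL.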
# [12] = system: Staphylococcus aureus; experiment: Compound is evaluated for cross resistance with DNA gyrase subunit A or B against Staphylococcus aureus 337-113 (norfloxacin-resistant); format: functional; in short: as §3
# [13] = system: Staphylococcus aureus; experiment: Compound is evaluated for cross resistance with DNA gyrase subunit A or B against Staphylococcus aureus 45; format: functional; in short: as §3
# [14] = system: Staphylococcus aureus; experiment: Compound is evaluated for cross resistance with DNA gyrase subunit A or B against Staphylococcus aureus 45CR-1 (coumermycin resistant); format: functional; in short: as §3
# [15] = system: Streptococcus equinus; experiment: Minimum inhibitory concentration (MIC) against the cell line Streptococcus bovis A5169; format: functional; in short: as §2
# [16] = system: Staphylococcus aureus; experiment: Minimum inhibitory concentration (MIC) against the cell line Staphylococcus aureus A5177; format: functional; in short: as §2
# [17] = system: Staphylococcus aureus; experiment: Minimum inhibitory concentration (MIC) against the cell line Staphylococcus aureus ATCC 6538P; format: functional; in short: as §2
# [18] = system: Staphylococcus aureus; experiment: Minimum inhibitory concentration (MIC) against the cell line Staphylococcus aureus CMX 686B; format: functional; in short: as §2
# [19] = system: Staphylococcus aureus; experiment: Minimum inhibitory concentration (MIC) against the cell line Staphylococcus aureus 45; format: functional; in short: as §2
# [20] = system: Streptococcus pyogenes; experiment: Minimum inhibitory concentration (MIC) against the cell line Streptococcus pyogenes EES61; format: functional; in short: as §2
# [21] = system: Bacteroides fragilis; experiment: Compound is evaluated for cross resistance with DNA gyrase subunit A or B against Bacteroides fragilis ATCC 25285; format: functional
# [22] = system: Staphylococcus epidermidis; experiment: Minimum inhibitory concentration (MIC) against the strain Staphylococcus epidermidis 3519
# Sequence of DNA-directed RNA polymerase subunit beta (Escherichia coli K-12) (P0A8V2 whole entry, looked up): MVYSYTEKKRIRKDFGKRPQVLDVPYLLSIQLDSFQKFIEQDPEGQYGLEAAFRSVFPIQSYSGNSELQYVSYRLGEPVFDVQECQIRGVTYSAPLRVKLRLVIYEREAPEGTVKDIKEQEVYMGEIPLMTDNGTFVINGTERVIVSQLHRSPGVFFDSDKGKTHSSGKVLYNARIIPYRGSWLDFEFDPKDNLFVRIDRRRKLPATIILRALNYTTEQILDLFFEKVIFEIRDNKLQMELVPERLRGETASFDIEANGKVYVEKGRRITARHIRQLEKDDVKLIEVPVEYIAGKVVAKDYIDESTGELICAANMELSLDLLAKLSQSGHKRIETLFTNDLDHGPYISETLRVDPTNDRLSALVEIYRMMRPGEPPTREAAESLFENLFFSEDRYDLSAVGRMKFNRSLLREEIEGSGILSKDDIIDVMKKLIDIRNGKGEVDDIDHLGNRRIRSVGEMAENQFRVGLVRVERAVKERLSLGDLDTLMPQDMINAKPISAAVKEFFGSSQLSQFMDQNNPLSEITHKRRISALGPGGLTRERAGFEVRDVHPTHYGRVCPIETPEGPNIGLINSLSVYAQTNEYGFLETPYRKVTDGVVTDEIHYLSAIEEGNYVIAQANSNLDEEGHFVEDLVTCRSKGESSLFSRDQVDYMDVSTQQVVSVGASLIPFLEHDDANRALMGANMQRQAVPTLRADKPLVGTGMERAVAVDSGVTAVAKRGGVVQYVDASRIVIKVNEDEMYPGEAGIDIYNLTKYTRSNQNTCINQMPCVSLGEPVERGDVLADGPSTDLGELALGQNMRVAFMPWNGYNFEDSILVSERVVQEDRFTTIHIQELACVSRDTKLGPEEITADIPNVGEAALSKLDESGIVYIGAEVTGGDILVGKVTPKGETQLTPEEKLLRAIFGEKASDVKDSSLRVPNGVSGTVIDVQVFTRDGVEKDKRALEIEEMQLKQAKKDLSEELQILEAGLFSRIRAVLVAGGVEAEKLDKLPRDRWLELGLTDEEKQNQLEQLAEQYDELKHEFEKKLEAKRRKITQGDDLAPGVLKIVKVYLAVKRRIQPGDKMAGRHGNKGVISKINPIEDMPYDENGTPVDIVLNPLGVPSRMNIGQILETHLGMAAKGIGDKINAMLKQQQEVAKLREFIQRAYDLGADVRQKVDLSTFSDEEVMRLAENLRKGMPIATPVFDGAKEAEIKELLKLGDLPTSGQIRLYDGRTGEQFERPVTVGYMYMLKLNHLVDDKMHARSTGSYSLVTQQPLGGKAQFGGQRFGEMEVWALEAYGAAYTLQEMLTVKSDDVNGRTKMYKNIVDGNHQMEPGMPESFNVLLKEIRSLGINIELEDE
Compound,MIC [2] [µg/mL],MIC [3] [µg/mL],MIC [4] [µg/mL],MIC [5] [µg/mL],other results
CC(/C=C/C(=O)C1=C(O)CN(C)C1=O)=C\c1ccc2ccccc2c1,< 0.5,31,< 0.5,2,MIC [1]: 0.5 µg/mL; MIC [6]: 200 µg/mL; MIC [7]: 200 µg/mL; MIC [8]: 1.56 µg/mL; MIC [9]: 100 µg/mL; inhibition [10]: 12.3%; MIC [11]: 0.25 µg/mL; MIC [12]: 0.25 µg/mL; MIC [13]: 0.25 µg/mL; MIC [14]: 0.25 µg/mL; MIC [15]: 200 µg/mL; MIC [16]: 1.56 µg/mL; MIC [17]: 1.56 µg/mL; MIC [18]: 1.56 µg/mL; MIC [19]: 1.56 µg/mL; MIC [20]: 50 µg/mL; MIC [21]: 0.5 µg/mL; MIC [22]: 1.56 µg/mL
CC(/C=C/C(=O)C1=C(O)CN(C)C1=O)=C\C1CCc2ccccc2C1 (stereo not given),125,62,125,125,–
O=C(/C=C/C=C/c1ccccc1)C1=C(O)CNC1=O,50,50,25,25,–
COc1ccc(/C=C(C)/C=C/C(O)=C2\C(=O)CN(C)C2=O)c2ccccc12,62,125,4,2,–
CC(/C=C/C(=O)C1=C(O)CN(C)C1=O)=C\c1cccc2ccccc12,< 0.5,2,< 0.5,< 0.5,MIC [6]: > 100 µg/mL; MIC [7]: > 100 µg/mL; MIC [8]: 6.2 µg/mL; MIC [9]: > 100 µg/mL; MIC [15]: 50 µg/mL; MIC [16]: 3.1 µg/mL; MIC [17]: 3.1 µg/mL; MIC [18]: 3.1 µg/mL; MIC [19]: 3.1 µg/mL; MIC [20]: 12.5 µg/mL; MIC [22]: 3.1 µg/mL
CC(/C=C/C(=O)C1=C(O)CN(C)C1=O)=C\c1ccccn1,62,125,8,31,–
CN1CC(O)=C(C(=O)/C=C/C=C/c2ccccc2)C1=O,62,62,16,125,–
CC(/C=C/C(O)=C1\C(=O)C2CCCN2C1=O)=C\c1ccc2ccccc2c1 (stereo not given),31,62,16,31,–
CC(/C=C/C(O)=C1\C(=O)CN(C)C1=O)=C\C(C)C1CCCCC1 (stereo not given),8,62,2,2,–
CN1CC(O)=C(C(=O)/C=C/C(Cl)=C/c2ccccc2)C1=O,16,16,8,8,–
CN1CC(=O)\C(=C(O)/C=C/C=C/c2ccc(N(C)C)cc2)C1=O,125,62,31,31,–
CC(/C=C/C(=O)C1=C(O)C(C)N(C)C1=O)=C\c1ccc2ccccc2c1 (stereo not given),62,62,62,31,–
CC(/C=C/C(=O)C1=C(O)CN(C)C1=O)=C\CC1CCCCC1,8,31,2,2,–
CO[C@H]1/C=C/O[C@@]2(C)Oc3c(C)c(O)c4c(O)c(c(/C=N/N5CCN(C)CC5)c(O)c4c3C2=O)NC(=O)/C(C)=C\C=C\[C@H](C)[C@H](O)[C@@H](C)[C@@H](O)[C@@H](C)[C@H](OC(C)=O)[C@@H]1C,–,–,–,–,inhibition [10]: 57%
CC(/C=C/C(=O)C1=C(O)CN(C)C1=O)=C\c1ccnc2ccccc12,16,31,8,8,–
CCCCCC(/C=C/C(O)=C1\C(=O)CN(C)C1=O)=C\c1ccccc1,62,125,31,16,inhibition [10]: 5.6%
CC(/C=C/C(O)=C1\C(=O)CNC1=O)=C\c1ccc2ccccc2c1,≤ 0.5,≤ 0.5,≤ 0.5,≤ 0.5,MIC [6]: > 100 µg/mL; MIC [7]: > 100 µg/mL; MIC [8]: 6.2 µg/mL; MIC [9]: 100 µg/mL; inhibition [10]: 13.1%; MIC [15]: 12.5 µg/mL; MIC [16]: 1.56 µg/mL; MIC [17]: 0.78 µg/mL; MIC [18]: 0.78 µg/mL; MIC [19]: 0.78 µg/mL; MIC [20]: 12.5 µg/mL; MIC [22]: 3.1 µg/mL
CN1CC(O)=C(C(=O)/C=C/C(Br)=C/c2ccccc2)C1=O,16,16,16,8,–
CC(/C=C/C(=O)C1=C(O)CN(C)C1=O)=C\c1c(O)ccc2ccccc12,31,31,16,16,–
